Assay results from publication PMC3442410 (Molecular Biology of the Cell, 2012).
Substitutions are numbered along the chain they refer to.

Tests used:
[1] = molecular target: T1, OSBP (Oryctolagus cuniculus, UniProt P16258); experiment: Specific binding of [3H]25OH by purified OSBP; set-up: species or system rabbit
T1 sequence (P16258 1-809): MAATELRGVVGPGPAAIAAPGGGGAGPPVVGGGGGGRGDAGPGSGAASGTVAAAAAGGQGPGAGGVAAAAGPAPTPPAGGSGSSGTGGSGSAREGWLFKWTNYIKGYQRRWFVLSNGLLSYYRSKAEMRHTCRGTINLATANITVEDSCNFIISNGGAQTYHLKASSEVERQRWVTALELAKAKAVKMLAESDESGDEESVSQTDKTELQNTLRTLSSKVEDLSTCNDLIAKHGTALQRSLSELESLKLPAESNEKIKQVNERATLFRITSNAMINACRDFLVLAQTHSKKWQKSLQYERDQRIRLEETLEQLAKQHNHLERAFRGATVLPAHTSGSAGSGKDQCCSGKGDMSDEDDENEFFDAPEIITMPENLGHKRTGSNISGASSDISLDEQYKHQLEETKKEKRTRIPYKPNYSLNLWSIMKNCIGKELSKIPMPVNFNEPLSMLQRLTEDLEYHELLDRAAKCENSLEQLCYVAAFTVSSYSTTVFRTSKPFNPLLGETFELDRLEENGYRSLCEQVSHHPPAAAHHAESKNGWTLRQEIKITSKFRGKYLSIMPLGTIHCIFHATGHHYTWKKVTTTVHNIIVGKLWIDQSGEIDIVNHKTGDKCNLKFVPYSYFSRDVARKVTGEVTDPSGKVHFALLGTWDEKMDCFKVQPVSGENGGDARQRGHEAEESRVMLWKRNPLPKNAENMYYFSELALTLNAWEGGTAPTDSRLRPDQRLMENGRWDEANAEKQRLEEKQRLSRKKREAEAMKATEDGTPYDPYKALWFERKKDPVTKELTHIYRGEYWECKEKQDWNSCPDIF
How it was run: (§1)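 His-tagged (C-terminal V5-His) rabbit OSBP or mutant expressed in Sf21 cells by baculovirus, purified and kept in Tris-HCl pH 7.4/250 mM NaCl. 12 pmol protein incubated with [3H]25OH in 10 mM HEPES pH 7.4, 100 mM KCl, 2% polyvinyl alcohol at 4°C, 16 h. Charcoal-dextran added for 30 min, then spun 10,000 × g, 10 min. Supernatant bound sterol counted by scintillation. Specific binding is total minus binding with 40-fold excess unlabeled 25OH.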

[2] = molecular target: T2, OSBP-S381A (Oryctolagus cuniculus, UniProt P16258, S381A); experiment: Specific binding of [3H]25OH by purified OSBP-S381A; set-up: species or system rabbit
T2 sequence (P16258 1-809 S381A): T1 sequence (P16258 1-809) with S381A
How it was run: as §1

[3] = molecular target: T3, OSBP-S3E (Oryctolagus cuniculus, UniProt P16258, S381E/S384E/S387E); experiment: Specific binding of [3H]25OH by purified OSBP-S3E; set-up: species or system rabbit
T3 sequence (P16258 2-809 S381E/S384E/S387E limits assumed): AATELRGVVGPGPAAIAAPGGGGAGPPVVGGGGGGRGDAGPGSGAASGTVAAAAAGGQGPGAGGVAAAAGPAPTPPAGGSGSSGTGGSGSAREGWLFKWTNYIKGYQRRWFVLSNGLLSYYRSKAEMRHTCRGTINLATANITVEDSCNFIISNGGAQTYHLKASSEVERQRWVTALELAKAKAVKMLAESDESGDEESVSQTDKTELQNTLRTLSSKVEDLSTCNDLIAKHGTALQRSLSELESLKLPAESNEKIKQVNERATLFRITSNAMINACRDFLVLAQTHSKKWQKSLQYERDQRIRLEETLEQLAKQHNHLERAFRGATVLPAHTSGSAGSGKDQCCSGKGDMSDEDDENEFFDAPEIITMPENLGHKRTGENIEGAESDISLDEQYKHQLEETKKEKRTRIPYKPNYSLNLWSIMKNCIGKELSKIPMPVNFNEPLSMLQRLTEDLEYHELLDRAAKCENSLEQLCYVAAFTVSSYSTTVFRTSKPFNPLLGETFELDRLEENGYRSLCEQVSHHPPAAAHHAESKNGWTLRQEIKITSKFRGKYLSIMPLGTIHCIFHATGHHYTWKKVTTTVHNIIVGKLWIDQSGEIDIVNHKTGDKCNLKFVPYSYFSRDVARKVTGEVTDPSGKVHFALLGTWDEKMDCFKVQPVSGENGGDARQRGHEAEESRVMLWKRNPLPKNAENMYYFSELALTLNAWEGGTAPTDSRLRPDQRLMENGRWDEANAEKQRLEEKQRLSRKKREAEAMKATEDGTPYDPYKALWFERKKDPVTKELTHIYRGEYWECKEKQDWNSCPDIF
How it was run: as §1

[4] = molecular target: T4, OSBP-S5E (Oryctolagus cuniculus, UniProt P16258, S381E/S384E/S387E/S388E/S391E); experiment: Specific binding of [3H]25OH by purified OSBP-S5E; set-up: species or system rabbit
T4 sequence (P16258 1-809 S381E/S384E/S387E/S388E/S391E): T1 sequence (P16258 1-809) with S381E, S384E, S387E, S388E, S391E
How it was run: as §1

[5] = tested on: SM synthesis; experiment: 25OH-activated SM synthesis; assay type: cell-based, CHO cells; conditions: 25OH 6 μM, 6 h
How it was run: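 OSBP-deficient CHO cells (stable lentiviral shOSBP) grown in DMEM with 5% fetal calf serum, transiently transfected for 48 h (Lipofectamine 2000) with OSBP constructs carrying three silent shRNA-resistant mutations. Cells then treated with 25OH (6 μM) or solvent control for 6 h. SM and ceramide synthesis measured by [3H]serine incorporation. Mean and SEM of three experiments.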

[6] = molecular target: T1, OSBP; experiment: Direct extraction of radiolabeled PI or PI; assay type: binding, rabbit; conditions: OSBP 50 pmol; liposomes with 0.5 mol% [32P]PI(4)P; compared with [3H]PI
[7] = [3H]25OH, 12 pmol protein, 4°C, 16 h

Kd [1]	Bmax [1, 7]	Kd [2]	Bmax [2, 7]	Kd [3]	Bmax [3, 7]	Kd [4]	binding capacity (Bmax) [4, 7]	extraction from liposomes into supernatant [6]	Compound	activation of SM synthesis ([5]; deficient CHO cells expressing S381A/S3A, S5E/S3D or S5E/S3A double mutants)	activation of SM synthesis ([5]; deficient CHO cells expressing wild-type OSBP)
28 ± 5 nM	0.63 ± 0.05	51 ± 12 nM	0.68 ± 0.11	58 ± 14 nM	0.49 ± 0.15	35 ± 9 nM	2.0 ± 0.26	–	C[C@H](CCCC(C)(C)O)[C@H]1CC[C@H]2[C@@H]3CC=C4C[C@@H](O)CC[C@]4(C)[C@H]3CC[C@]12C [25OH, 25-hydroxycholesterol]	2.5 fold	2.5 fold
–	–	–	–	–	–	–	–	extracted significantly more	phosphatidylinositol 4-phosphate [PI(4)P]	–	–
